Experimental data as given in ChEMBL document CHEMBL3808280, “GroEL/ES inhibitors as potential antibiotics” (Bioorg Med Chem Lett, 2016).

Columns and labels:
Escherichia coli [1] = assay: Antibacterial activity against acrB-deficient Escherichia coli MC4100 assessed as reduction in bacterial growth incubated for 6 to 8 hrs; format: functional, organism-based
HEK293 = assay: Cytotoxicity against HEK293 cells assessed as reduction in cell viability after 48 hrs by alamar blue assay; format: cell-based; details: Homo sapiens, HEK293, 48 h
Staphylococcus aureus [2] = assay: Antibacterial activity against methicillin resistant Staphylococcus aureus subsp. aureus HPV107 (ATCC BAA-44) assessed as reduction in bacterial growth incubated for 6 to 8 hrs; format: functional, organism-based
Summary of the method: (§1)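 Broth proliferation assay. S. aureus and MRSA grown in ATCC Medium 18, other pathogens in Brain Heart Infusion. Stagnant incubation at 37°C under breathable seal. OD600 read at mid-log (6-8 h) and corrected with bacteria-free baseline plates. EC50 by variable-slope nonlinear fit, at least triplicate.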

E. coli GroEL/ES [3] = target: T1, E. coli GroEL/ES (Escherichia coli, UniProt P0A6F5); assay: Inhibition of Escherichia coli GroEL/GroES using Escherichia coli GroEL expressed in Escherichia coli DH5alpha cells and Escherichia coli GroES expressed in Escherichia coli BL21(DE3) cells assessed as reduction in denatured pig heart MDH ATPase activity by malachite green dye based assay
Enterobacter cloacae = assay: Antibacterial activity against multidrug resistant Enterobacter cloacae subsp. cloacae CDC 442-68 (ATCC 13047) assessed as reduction in bacterial growth incubated for 6 to 8 hrs; format: functional, organism-based; summary of the method: as §1
Bacillus subtilis = assay: Antibacterial activity against Bacillus subtilis 168 assessed as reduction in bacterial growth incubated for 6 to 8 hrs; format: functional, organism-based; details: subsp. subtilis str. 168
[4] = system: Klebsiella pneumoniae subsp. pneumoniae; assay: Antibacterial activity against multidrug resistant Klebsiella pneumoniae subsp. pneumoniae NCTC 9633 (ATCC 13883) assessed as reduction in bacterial growth incubated for 6 to 8 hrs; format: functional, organism-based; summary of the method: as §1
Enterococcus faecium = assay: Antibacterial activity against multidrug resistant Enterococcus faecium NCTC 7171 (ATCC 19434) assessed as reduction in bacterial growth incubated for 6 to 8 hrs; format: functional, organism-based; summary of the method: as §1
[5] = Cytotoxicity against human THLE3 cells assessed as reduction in cell viability after 48 hrs by alamar blue assay; format: cell-based; details: THLE3, 48 h
HSP60/HSP10 [6] = target: T2, HSP60/HSP10 (Homo sapiens, UniProt P10809); assay: Inhibition of human HSP60/HSP10 expressed in Escherichia coli Rosetta2(DE3) cells assessed as inhibition of denatured pig heart MDH refolding by measuring reduction in NADH production incubated for 60 mins by micro plate reader analysis
Summary of the method: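 Pig heart MDH was denatured in guanidine-HCl (dMDH) and complexed with HSP60, then HSP10, in Tris pH 7.4/KCl/MgCl2/DTT buffer. EDTA quench (100 mM final); refolded MDH activity was followed with mesoxalate/NADH at 340 nm.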

Pseudomonas aeruginosa = assay: Antibacterial activity against multidrug resistant Pseudomonas aeruginosa NCTC 10332 (ATCC 10145) assessed as reduction in bacterial growth incubated for 6 to 8 hrs; format: functional, organism-based; summary of the method: as §1
E. coli GroEL/ES [7] = target: T1, E. coli GroEL/ES; assay: (§2) Inhibition of Escherichia coli GroEL/GroES using Escherichia coli GroEL expressed in Escherichia coli DH5alpha cells and Escherichia coli GroES expressed in Escherichia coli BL21(DE3) cells assessed as inhibition of denatured pig heart MDH refolding by measuring reduction in NADH production incubated for 60 mins by micro plate reader analysis
Summary of the method: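 Denatured MDH (guanidine-HCl/DTT, 30 min RT) bound to GroEL with GroES in Tris pH 7.4, KCl, MgCl2, DTT buffer. 60 min at 37°C, EDTA quench to 100 mM. Refolded MDH activity read with mesoxalate/NADH at 340 nm. Log-averaged IC50 from replicates.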

E. coli GroEL/ES [8] = target: T1, E. coli GroEL/ES; assay: (§3) Inhibition of Escherichia coli GroEL/GroES using Escherichia coli GroEL expressed in Escherichia coli DH5alpha cells and Escherichia coli GroES expressed in Escherichia coli BL21(DE3) cells assessed as reduction in pig heart native refolded MDH-mediated NADH production by micro plate reader analysis
Summary of the method: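 Native MDH counter-screen. GroEL/ES-dMDH refolding run 60 min at 37°C, then EDTA-quenched without compound. IC50 averaged from at least triplicate.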

Escherichia coli [9] = assay: Antibacterial activity against Escherichia coli DH5alpha assessed as reduction in bacterial growth incubated for 6 to 8 hrs; format: functional, organism-based; details: DH5[alpha]
HSP60/HSP10 [10] = target: T2, HSP60/HSP10; assay: Inhibition of human HSP60/HSP10 expressed in Escherichia coli Rosetta2(DE3) cells assessed as reduction in denatured pig heart MDH ATPase activity by malachite green dye based assay
Escherichia coli [11] = assay: Antibacterial activity against Escherichia coli SM101 assessed as reduction in bacterial growth incubated for 12 hrs by UV-Vis spectrophotometric analysis; format: functional, organism-based; details: SM101, 12 h
Acinetobacter baumannii = assay: Antibacterial activity against multidrug resistant Acinetobacter baumannii 2208 (ATCC 19606) assessed as reduction in bacterial growth incubated for 6 to 8 hrs; format: functional; summary of the method: as §1
E. coli GroEL/ES [12] = target: T1, E. coli GroEL/ES; assay: as §2, with “rhodanese” for “pig heart MDH”, “thiocyanate” for “NADH”
Summary of the method: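 Urea-denatured rhodanese bound to GroEL/GroES in folding buffer containing thiosulfate. After 60 min at 37°C, thiocyanate reaction (KCN, thiosulfate, phosphate) run, then formaldehyde quench and ferric nitrate added. Fe(SCN)3 read at 460 nm after 15 min RT, with protein-free baseline plates.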

Staphylococcus aureus [13] = assay: Antibacterial activity against methicillin susceptible Staphylococcus aureus subsp. aureus Seattle 1945 (ATCC 25923) assessed as reduction in bacterial growth incubated for 6 to 8 hrs
E. coli GroEL/ES [14] = target: T1, E. coli GroEL/ES; assay: as §3, with “in” for “in pig heart”, “rhodanese-mediated thiocyanate” for “MDH-mediated NADH”

T1 sequence (P0A6F5 whole entry, looked up): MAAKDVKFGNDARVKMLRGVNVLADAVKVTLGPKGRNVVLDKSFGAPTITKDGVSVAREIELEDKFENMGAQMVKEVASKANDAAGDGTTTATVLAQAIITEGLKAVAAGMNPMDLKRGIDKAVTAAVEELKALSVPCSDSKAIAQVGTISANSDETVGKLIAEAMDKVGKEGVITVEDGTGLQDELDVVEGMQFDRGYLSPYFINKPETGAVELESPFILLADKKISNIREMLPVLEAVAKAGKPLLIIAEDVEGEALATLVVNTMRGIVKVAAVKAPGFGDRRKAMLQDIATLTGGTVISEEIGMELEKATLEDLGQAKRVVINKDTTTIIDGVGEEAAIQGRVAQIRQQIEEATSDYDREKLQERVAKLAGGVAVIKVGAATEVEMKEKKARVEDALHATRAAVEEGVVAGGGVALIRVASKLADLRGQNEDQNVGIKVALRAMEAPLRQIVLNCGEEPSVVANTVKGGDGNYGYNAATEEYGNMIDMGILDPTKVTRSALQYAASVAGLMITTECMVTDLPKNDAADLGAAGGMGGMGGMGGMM
T2 sequence (P10809 whole entry): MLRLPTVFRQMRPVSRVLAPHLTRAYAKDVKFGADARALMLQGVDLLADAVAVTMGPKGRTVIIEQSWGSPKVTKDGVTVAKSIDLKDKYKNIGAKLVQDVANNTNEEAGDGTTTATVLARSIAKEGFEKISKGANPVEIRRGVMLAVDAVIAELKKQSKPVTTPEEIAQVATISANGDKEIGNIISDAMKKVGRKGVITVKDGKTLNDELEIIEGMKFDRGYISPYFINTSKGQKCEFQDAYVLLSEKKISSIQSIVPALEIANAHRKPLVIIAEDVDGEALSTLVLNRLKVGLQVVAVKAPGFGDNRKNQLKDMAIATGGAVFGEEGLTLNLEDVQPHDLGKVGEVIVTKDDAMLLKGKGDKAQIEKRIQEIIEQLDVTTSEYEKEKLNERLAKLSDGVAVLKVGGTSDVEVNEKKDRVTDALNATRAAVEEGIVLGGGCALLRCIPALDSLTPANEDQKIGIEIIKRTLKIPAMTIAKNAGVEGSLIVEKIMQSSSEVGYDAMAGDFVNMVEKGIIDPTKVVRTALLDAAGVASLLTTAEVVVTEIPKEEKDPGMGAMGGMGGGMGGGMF
T2 sequence (P61604 whole entry, further chain): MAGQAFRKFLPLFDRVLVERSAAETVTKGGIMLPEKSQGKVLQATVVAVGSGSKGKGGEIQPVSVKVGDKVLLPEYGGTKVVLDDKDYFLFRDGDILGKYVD

Structure (SMILES) | EC50 (Escherichia coli [1]) [µM] | EC50 (HEK293) [µM] | EC50 (Staphylococcus aureus [2]) [µM] | IC50 (E. coli GroEL/ES [3]) [µM] | EC50 (Enterobacter cloacae) [µM] | EC50 (Bacillus subtilis) [µM] | EC50 [4] [µM] | EC50 (Enterococcus faecium) [µM] | EC50 [5] [µM] | IC50 (HSP60/HSP10 [6]) [µM] | EC50 (Pseudomonas aeruginosa) [µM] | IC50 (E. coli GroEL/ES [7]) [µM] | IC50 (E. coli GroEL/ES [8]) [µM] | EC50 (Escherichia coli [9]) [µM] | IC50 (HSP60/HSP10 [10]) [µM] | EC50 (Escherichia coli [11]) [µM] | EC50 (Acinetobacter baumannii) [µM] | IC50 (E. coli GroEL/ES [12]) [µM] | EC50 (Staphylococcus aureus [13]) [µM] | IC50 (E. coli GroEL/ES [14]) [µM]
Nc1ccc(Nc2nc(-c3ccc(O)c(O)c3)cs2)cc1 | > 100 | 98 | > 100 | > 250 | > 100 | > 100 | > 100 | > 100 | > 100 | 10 | > 100 | 2.7 | > 62.5 | > 100 | > 250 | 84 | 81 | 1.7 | > 100 | 
O=C(/C=C/c1cccc([N+](=O)[O-])c1)c1ccc(NC(=O)c2ccco2)cc1 | > 100 | > 100 | > 100 | 80 | > 100 | > 100 | > 100 | > 100 | > 100 | 1.6 | > 100 | 0.93 | > 62.5 | > 100 | > 250 | 76 | > 100 | 1.4 | > 100 | > 100
O=C(/C=C/c1ccco1)c1ccc(NC(=O)c2cccs2)cc1 | > 100 | 55 | 61 | > 250 | > 100 | > 100 | > 100 | > 100 | 34 | 8.2 | > 100 | 3.6 | > 62.5 | > 100 | > 250 | > 100 | > 100 | 2.3 | > 100 | > 100
CNC(=O)Oc1c(Br)cc2sc(=O)oc2c1Br | > 100 | > 100 | 74 | > 250 | > 100 | 43 | > 100 | > 100 | > 100 | 1.8 | > 100 | 2.6 | > 62.5 | > 100 | > 250 | > 100 | > 100 | 0.89 | 45 | 5.3
O=C(/C=C/c1ccc([N+](=O)[O-])cc1)c1ccc(O)c(O)c1 | > 100 | 12 | 40 | 216 | > 100 | > 100 | > 100 | > 100 | 9.9 | 5.2 | > 100 | 1.2 | > 62.5 | > 100 | > 250 | 48 | > 100 | 0.83 | 23 | 12
